Measurements reported in ChEMBL document CHEMBL1154677, “Microtubule-stabilizing activity of zampanolide, a potent macrolide isolated from the Tongan marine sponge Cacospongia mycofijiensis” (J Med Chem, 2009).
pIC50: −log10 of the molar value. Active and inactive are the calls of the source. The rule behind the calls is not given here.

What was measured:
1A9 [1] = experiment: Cytotoxicity against human 1A9 cells assessed as interphase cells with microtubule bundles at 10 nM after 12 hrs by immunocytochemistry; format: functional
Method in brief: (§1)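 1A9 cells on glass coverslips attached 24 h, then dosed at 0-20 nM for 12 h. Fixed in ice-cold methanol/acetone 1:1, blocked with 5% BSA in PBST, stained with anti-α-tubulin and Alexa 488 secondary plus DAPI, viewed by confocal microscopy. Percent of interphase cells with bundles and mitotic cells with multiple asters scored; n = 3 preparations.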

1A9 [2] = experiment: Cytotoxicity against human 1A9 cells assessed as interphase cells with microtubule bundles at 20 nM after 12 hrs by immunocytochemistry; format: functional; method in brief: as §1
1A9 [3] = experiment: Cytotoxicity against human 1A9 cells assessed as mitotic cells with multiple asters at 20 nM after 12 hrs by immunocytochemistry; format: functional; method in brief: as §1
[4] = Cytotoxicity against p-glycoprotein overexpressing human A2780AD cells by MTT cell proliferation assay; format: functional, cell-based; details: A2780 ADR
Method in brief: (§2)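 A2780 parental and P-gp-overexpressing A2780AD ovarian cells in RPMI-1640 with 10% fetal calf serum and 0.25 units/mL insulin.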

1A9 [5] = experiment: Cytotoxicity against human 1A9 cells assessed as mitotic cells with multiple asters at 5 nM after 12 hrs by immunocytochemistry; format: functional; method in brief: as §1
1A9 [6] = experiment: Cytotoxicity against human 1A9 cells assessed as mitotic cells with multiple asters at 10 nM after 12 hrs by immunocytochemistry; format: functional; method in brief: as §1
1A9 [7] = experiment: Cytotoxicity against human 1A9 cells assessed as interphase cells with microtubule bundles at 5 nM after 12 hrs by immunocytochemistry; format: functional; method in brief: as §1
Tubulin (Homo sapiens) [8] = molecular target: T1, Tubulin (Homo sapiens) (UniProt P68371+Q9H4B7+P0DPH7+P68366+Q13509+Q71U36+P04350+Q3ZCM7+P07437+P68363+Q9BQE3+Q6PEY2+Q13885+Q9BVA1+Q9BUF5); experiment: Induction of tubulin polymerization in human 1A9 cells at 100 nM after 16 hrs by Western blotting; format: cell-based
Method in brief: (§3)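 1A9 cells dosed for 16 h. Lysates split into soluble and particulate fractions at 14000g for 10 min, electrophoresed and immunoblotted for α-tubulin with Cy5 secondary. Percent polymerized = pellet band density / (soluble + pellet) by densitometry; four independent experiments.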

HL-60 [9] = experiment: Cytotoxicity against human HL60 cells assessed as increase in cell diameter after 48 hrs by Giemsa staining; format: functional, cell-based
Method in brief: (§4)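 HL-60 cells given 2-8 nM for 48 h, cytospun onto slides, air-dried, fixed in 100% methanol, Giemsa-stained. Cell diameter measured and compared with untreated cells.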

1A9 [10] = experiment: Cytotoxicity against human 1A9 cells assessed as interphase cells with microtubule bundles at 8 nM after 12 hrs by immunocytochemistry; format: functional; method in brief: as §1
HL-60 [11] = experiment: Cytotoxicity against human HL60 cells after 48 hrs by MTT assay; format: functional, cell-based; details: HL-60, 48 h
Method in brief: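 HL-60 in RPMI-1640 with 10% fetal calf serum plus penicillin-streptomycin. 48 h drug exposure, growth by MTT dye reduction, IC50 from dose-response curves; n = 5 preparations.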

HL-60 [12] = experiment: Cell cycle arrest in human HL60 cells assessed as accumulation in G2/M phase at 2 to 10 nM after 16 hrs by flow cytometry; format: functional, cell-based
Method in brief: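 HL-60 cells in RPMI-1640 with 10% fetal calf serum, exposed 16 h over 2-10 nM. Propidium iodide stain, DNA content by flow cytometry, G2/M and subdiploid fractions scored.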

HL-60 [13] = experiment: Cytotoxicity against human HL60 cells at 2 nM after 24 hrs by Trypan blue exclusion test; format: functional, cell-based
Method in brief: (§5)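 HL-60 cells exposed to drug, then viability counted by Trypan blue dye exclusion at 24 h and 48 h; n = 2 preparations.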

HL-60 [14] = experiment: Cytotoxicity against human HL60 cells assessed as increase in cell diameter at 8 nM after 48 hrs by Giemsa staining; format: functional; method in brief: as §4
1A9 [15] = experiment: Cytotoxicity against human 1A9 cells assessed as mitotic cells with multiple asters at 8 nM after 12 hrs by immunocytochemistry; format: functional; method in brief: as §1
A2780 [16] = experiment: Cytotoxicity against human A2780 cells by MTT cell proliferation assay; format: functional, cell-based
1A9 [17] = experiment: Cytotoxicity against human 1A9 cells after 72 hrs by MTT assay; format: functional, cell-based; details: 1A9, 72 h
Method in brief: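 1A9 ovarian carcinoma in RPMI-1640 with 10% fetal calf serum, penicillin-streptomycin and 0.25 units/mL insulin. 72 h exposure, MTT dye reduction, IC50 from dose-response curves; n = 6 preparations.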

Bos taurus = species on record: Bos taurus; experiment: Induction of bovine tubulin polymerization at 10 uM after 1hr in presence of 1 mM GTP
Method in brief: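 Purified bovine brain tubulin, 2 μM, in 80 mM PIPES, 0.5 mM EGTA, 2 mM MgCl2, 1 mM GTP, pH 6.9, no MAPs. Reaction started by adding drug at 10 μM, 37 °C; ethanol 1% final in controls. A340 read every 30 s for 1 h; three experiments.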

A2780 [18] = experiment: Selectivity ratio of IC50 for p-glycoprotein overexpressing human A2780AD cells to IC50 for human A2780 cells; format: functional; method in brief: as §2
HL-60 [19] = experiment: Cytotoxicity against human HL60 cells assessed as cell death at 10 nM after 48 hrs by Trypan blue exclusion test; format: functional, cell-based; method in brief: as §5
Tubulin (Homo sapiens) [20] = molecular target: T1, Tubulin (Homo sapiens); experiment: Induction of tubulin polymerization in human 1A9 cells after 16 hrs by Western blotting; format: cell-based; method in brief: as §3

SMILES	Activity (1A9 [1])	Activity (1A9 [2])	Activity (1A9 [3])	pIC50 [4]	Activity (1A9 [5])	Activity (1A9 [6])	Activity (1A9 [7])	also measured
CC(=O)O[C@H]1C(=O)[C@@]2(C)[C@H]([C@H](OC(=O)c3ccccc3)[C@]3(O)C[C@H](OC(=O)[C@H](O)[C@@H](NC(=O)c4ccccc4)c4ccccc4)C(C)=C1C3(C)C)[C@]1(OC(C)=O)CO[C@@H]1C[C@@H]2O [PACLITAXEL]	76.5%	81.9%	52.2%	6.38	6.6%	43.3%	13.7%	
C=C1C[C@@H]2C/C=C/C(=O)C/C(C)=C\C=C\C(=O)O[C@H]([C@H](O)NC(=O)/C=C\C=C\C)C/C(C)=C/[C@H](C1)O2 [ZAMPANOLIDE]	55%	74.3%	57.3%	8.12	4.3%	51.4%	9.6%	Activity (Tubulin (Homo sapiens) [8]): Active; Activity (HL-60 [9]): Dose-dependent effect; Activity (1A9 [10]): 28.6%; pIC50 (HL-60 [11]): 8.37; Activity (HL-60 [12]): Active; Activity (HL-60 [13]): Active; Activity (HL-60 [14]): 28.7 micrometer; Activity (1A9 [15]): 21.6%; pIC50 (A2780 [16]): 8.15; pIC50 (1A9 [17]): 7.84; Activity (Bos taurus): Active; Ratio IC50 (A2780 [18]): 1.4; Activity (HL-60 [19]): Active; Activity (Tubulin (Homo sapiens) [20]): Dose-dependent effect
